Laboratory results reported in ChEMBL document CHEMBL1914423, “New imidazo[2,1-b]thiazole derivatives: synthesis, in vitro anticancer evaluation, and in silico studies” (Eur J Med Chem, 2011).

Columns and labels:
Assay type in all cases: functional
HL-60(TB) = assay: Anticancer activity against human HL-60(TB) cells after 48 hrs by SRB assay; details: HL-60, 48 h
Procedure, shortened: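 NCI-60 five-dose screen. Cells grown in RPMI 1640 with 5% FBS and 2 mM L-glutamine, seeded at 5000–40,000 cells/well, and held 24 h at 37 °C and 5% CO₂ before drug. DMSO stocks were diluted into five concentrations (10-fold or ½-log steps). Settled suspension cells were fixed with cold TCA, SRB-stained, and read at 515 nm. […] was taken where [(Ti−Tz)/(C−Tz)]×100 = 50.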

A549 = assay: Anticancer activity against human A549 cells after 48 hrs by SRB assay; details: A549, 48 h
Procedure, shortened: (§1)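 NCI five-dose screen. Cells in RPMI 1640 with 5% FBS and 2 mM L-glutamine, seeded at 5000–40,000 cells/well according to doubling time, then pre-incubated 24 h at 37 °C in 5% CO2. Drugs dissolved in DMSO, five concentrations by 10-fold or 1/2-log dilution. Cells fixed with TCA, SRB-stained, A515 read. IC50 solved from [(Ti−Tz)/(C−Tz)]×100 = 50.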

EKVX = assay: Anticancer activity against human EKVX cells after 48 hrs by SRB assay; procedure, shortened: as §1
NCI-H226 = assay: Anticancer activity against human NCI-H226 cells after 48 hrs by SRB assay; details: NCI-H226, 48 h
NCI-H522 = assay: Anticancer activity against human NCI-H522 cells after 48 hrs by SRB assay; details: NCI-H522, 48 h
HCC 2998 = assay: Anticancer activity against human HCC2998 cells after 48 hrs by SRB assay; details: HCC 2998, 48 h; procedure, shortened: as §1
HCT-116 = assay: Anticancer activity against human HCT116 cells after 48 hrs by SRB assay; details: HCT-116, 48 h; procedure, shortened: as §1
SW-620 = assay: Anticancer activity against human SW620 cells after 48 hrs by SRB assay; details: SW-620, 48 h
Procedure, shortened: (§2)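 NCI-60 five-dose mode: cells in RPMI 1640 with 5% FBS and 2 mM glutamine, plated at 5000–40,000 cells/well, and preincubated 24 h, with time-zero plates TCA-fixed. Drug given at five concentrations (10-fold or ½-log serial dilutions). Cold TCA fixation 60 min at 4 °C, SRB stain, Tris solubilization, A515. IC50 taken where [(Ti−Tz)/(C−Tz)]×100 = 50.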

SNB-19 = assay: Anticancer activity against human SNB19 cells after 48 hrs by SRB assay; details: SNB-19, 48 h
SNB-75 = assay: Anticancer activity against human SNB75 cells after 48 hrs by SRB assay; details: SNB-75, 48 h
U-251 = assay: Anticancer activity against human U251 cells after 48 hrs by SRB assay; details: U-251, 48 h; procedure, shortened: as §2
SK-MEL-2 = assay: Anticancer activity against human SK-MEL-2 cells after 48 hrs by SRB assay; details: SK-MEL-2, 48 h
SK-MEL-28 = assay: Anticancer activity against human SK-MEL-28 cells after 48 hrs by SRB assay; details: SK-MEL-28, 48 h
UACC-62 = assay: Anticancer activity against human UACC62 cells after 48 hrs by SRB assay; details: UACC-62, 48 h; procedure, shortened: as §2
IGROV-1 = assay: Anticancer activity against human IGROV1 cells after 48 hrs by SRB assay; details: IGROV-1, 48 h; procedure, shortened: as §1
OVCAR-3 = assay: Anticancer activity against human OVCAR3 cells after 48 hrs by SRB assay; details: OVCAR-3, 48 h
OVCAR-4 = assay: Anticancer activity against human OVCAR4 cells after 48 hrs by SRB assay; details: OVCAR-4, 48 h
OVCAR-5 = assay: Anticancer activity against human OVCAR5 cells after 48 hrs by SRB assay; details: OVCAR-5, 48 h
OVCAR-8 = assay: Anticancer activity against human OVCAR8 cells after 48 hrs by SRB assay; details: OVCAR-8, 48 h
A498 = assay: Anticancer activity against human A498 cells after 48 hrs by SRB assay; details: A498, 48 h; procedure, shortened: as §1
ACHN = assay: Anticancer activity against human ACHN cells after 48 hrs by SRB assay; procedure, shortened: as §1
RXF 393 = assay: Anticancer activity against human RXF393 cells after 48 hrs by SRB assay; details: RXF 393, 48 h
UO-31 = assay: Anticancer activity against human UO31 cells after 48 hrs by SRB assay; details: UO-31, 48 h; procedure, shortened: as §2
PC-3 = assay: Anticancer activity against human PC3 cells after 48 hrs by SRB assay; details: PC-3, 48 h
MCF7 = assay: Anticancer activity against human MCF7 cells after 48 hrs by SRB assay; details: MCF7, 48 h; procedure, shortened: as §1
MDA-MB-231 = assay: Anticancer activity against human MDA-MB-231 cells after 48 hrs by SRB assay; details: MDA-MB-231, 48 h; procedure, shortened: as §1
[1] = read-out: LC50 (the source's name)

COc1cccc(-c2nc3sccn3c2-c2ccnc(NCCNC(=O)Nc3cccc(C(F)(F)F)c3)n2)c1
GI50 (HL-60(TB)): 2.92 µM
LC50 (HL-60(TB)): > 100 µM
TGI (HL-60(TB)): 7.43 µM
GI50 (A549): 3.82 µM
LC50 (concentration giving 50% net tumour cell kill) (A549): > 100 µM
TGI (A549): 17.1 µM
GI50 (EKVX): 3.55 µM
LC50 (EKVX): > 100 µM
TGI (EKVX): 59.6 µM
GI50 (NCI-H226): 4.58 µM
LC50 (concentration killing 50% of tumour cells) (NCI-H226): > 100 µM
TGI (NCI-H226): 68.6 µM
GI50 (NCI-H522): 2.67 µM
TGI (NCI-H522): 8.51 µM
CC50 (NCI-H522; [1]): 86.5 µM
GI50 (HCC 2998): 3.75 µM
TGI (HCC 2998): 18.7 µM
CC50 (HCC 2998; [1]): > 100 µM
GI50 (HCT-116): 3.45 µM
TGI (HCT-116): 11.6 µM
CC50 (HCT-116; [1]): > 100 µM
GI50 (SW-620): 4.47 µM
TGI (SW-620): 91.5 µM
CC50 (SW-620; [1]): > 100 µM
GI50 (SNB-19): 7.77 µM
TGI (SNB-19): > 100 µM
CC50 (SNB-19; [1]): > 100 µM
GI50 (SNB-75): 3.41 µM
TGI (SNB-75): 21.7 µM
CC50 (SNB-75; [1]): > 100 µM
GI50 (U-251): 3.95 µM
TGI (U-251): 19.8 µM
CC50 (U-251; [1]): > 100 µM
GI50 (SK-MEL-2): 2.03 µM
TGI (SK-MEL-2): 4.46 µM
CC50 (SK-MEL-2; [1]): 9.78 µM
GI50 (SK-MEL-28): 5.36 µM
TGI (SK-MEL-28): 26.2 µM
CC50 (SK-MEL-28; [1]): > 100 µM
GI50 (UACC-62): 2.55 µM
TGI (UACC-62): 7.48 µM
CC50 (UACC-62; [1]): 27.7 µM
GI50 (IGROV-1): 3.32 µM
TGI (IGROV-1): 21.8 µM
CC50 (IGROV-1; [1]): > 100 µM
GI50 (OVCAR-3): 4.22 µM
TGI (OVCAR-3): 20.3 µM
CC50 (OVCAR-3; [1]): > 100 µM
GI50 (OVCAR-4): 3.78 µM
TGI (OVCAR-4): 34.1 µM
CC50 (OVCAR-4; [1]): > 100 µM
GI50 (OVCAR-5): 6.37 µM
TGI (OVCAR-5): 52.2 µM
CC50 (OVCAR-5; [1]): > 100 µM
GI50 (OVCAR-8): 3.28 µM
TGI (OVCAR-8): 9.79 µM
CC50 (OVCAR-8; [1]): 66.2 µM
GI50 (A498): 2.44 µM
TGI (A498): 17.5 µM
CC50 (A498; [1]): > 100 µM
GI50 (ACHN): 3.17 µM
TGI (ACHN): 19.1 µM
CC50 (ACHN; [1]): > 100 µM
GI50 (RXF 393): 1.77 µM
TGI (RXF 393): 3.65 µM
CC50 (RXF 393; [1]): 7.49 µM
GI50 (UO-31): 2.88 µM
TGI (UO-31): 24.8 µM
CC50 (UO-31; [1]): > 100 µM
GI50 (PC-3): 2.47 µM
TGI (PC-3): 11.9 µM
CC50 (PC-3; [1]): > 100 µM
GI50 (MCF7): 3.12 µM
TGI (MCF7): 13.3 µM
CC50 (MCF7; [1]): > 100 µM
GI50 (MDA-MB-231): 3.47 µM
TGI (MDA-MB-231): 12 µM
CC50 (MDA-MB-231; [1]): > 100 µM
